From publication PMC4966677 (ACS infectious diseases, 2015)
Where “and” joins values, the source holds several entries; their conditions need not be identical. Equal entries are not always repeated.

How the values were obtained:
M. tuberculosis H37Rv = test: Microplate Alamar Blue assay; format: cell-based, Mycobacterium tuberculosis; conditions: for In vitro anti-Mtb activity MABA-MIC H37Rv: Minimum Inhibitory Concentration, strain H37Rv; for Activity in standard MIC assay (in words): strain not given
M. tuberculosis Erdman = test: Microplate Alamar Blue assay; format: cell-based, Mycobacterium tuberculosis; conditions: Minimum Inhibitory Concentration, strain Erdman
Mtb-infected macrophages = test: Growth inhibition of Mtb in IFN-γ-activated J774 macrophages; format: cell-based, Mycobacterium tuberculosis; conditions: read-out: In vitro anti-Mtb activity, Mtb-infected macrophages (IC90); IC90 in macrophages activated with γ-interferon
[1] = Oral pharmacokinetics in guinea pig plasma; format: in vivo; conditions: for AUCALL / CMAX / Clearance / Half-life / TMAX / VD (Volume of distribution): oral; for Oral bioavailability (in words): guinea pigs, oral dosing
[2] = Tolerability in guinea pigs during the efficacy study; format: in vivo, guinea pig; conditions: L01-Z08 20 mg/kg and L335-M34 50 mg/kg once daily alone or in combination for 6 weeks
[3] = system: Human PTP panel: PTP1B, TC-PTP, SHP1, SHP2, FAp1, Lyp, Meg2, HePTP, laforin, VHX, VHR, LMWPTP, Cdc14A, PTPα, LAR, CD45, PTPRG; test: Human PTP panel selectivity, pNPP assay; format: biochemical
Summary of the method: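 Each PTP expressed in and purified from E. coli, used at 5 nM final. The reaction is started by adding enzyme to pNPP, set at that PTP's Km, plus varying test compound concentrations. It is stopped after 15 min with 5N NaOH. p-Nitrophenol is read at 405 nm, corrected with a no-enzyme control. IC50 is fit to AI/A0 = IC50/(IC50+[I]).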

Mtb H37Rv = test: Chronic TB infection model in guinea pigs, lung CFU; format: in vivo; conditions: added to the standard regimen HRZ, guinea pig lungs, after 6 weeks of treatment
mPTPA = mPTPA (Mycobacterium tuberculosis, UniProt P9WIA1)
mPTPA, sequence (P9WIA1 whole entry): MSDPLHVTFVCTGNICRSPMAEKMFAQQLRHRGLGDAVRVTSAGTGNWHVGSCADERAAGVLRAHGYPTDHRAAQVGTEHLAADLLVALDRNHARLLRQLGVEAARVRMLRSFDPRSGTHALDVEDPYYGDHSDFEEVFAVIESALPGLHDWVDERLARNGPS

mPTPB = mPTPB (Mycobacterium tuberculosis, UniProt I6WXK4)
mPTPB, sequence (I6WXK4 whole entry, looked up): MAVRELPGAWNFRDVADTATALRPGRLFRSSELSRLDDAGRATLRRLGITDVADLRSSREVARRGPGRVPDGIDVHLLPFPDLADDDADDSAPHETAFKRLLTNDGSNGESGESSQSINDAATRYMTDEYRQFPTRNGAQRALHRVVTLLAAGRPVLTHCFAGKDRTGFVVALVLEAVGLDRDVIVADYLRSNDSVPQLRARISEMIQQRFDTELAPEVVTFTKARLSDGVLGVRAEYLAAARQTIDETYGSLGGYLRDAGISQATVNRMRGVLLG

[4] = guinea pig, Co-admin: L335M34 50 mg/kg and L01Z08 20 mg/kg together
[5] = guinea pig, Single (given alone), L335M34 50 mg/kg, L01Z08 20 mg/kg

## O=C(O)c1cc2c(C#Cc3cccc(C(F)(F)F)c3)c(-c3ccccc3)oc2cc1O [Compound L01-Z08]
M. tuberculosis H37Rv
  In vitro anti-Mtb activity MABA-MIC H37Rv: >10 >10 uM
  Activity in standard MIC assay (in words): inactive
M. tuberculosis Erdman
  In vitro anti-Mtb activity MABA-MIC Erdman: >10 >10 uM
Mtb-infected macrophages
  IC90: < 5 µM
[1]; [4]
  AUCALL: 28.16176 µg·h/mL
  CMAX: 3059.668 ng/mL
  Clearance: 0.701564 L/h/kg
  Half-life: 6.141 h
  TMAX: 1.587 h
  VD (Volume of distribution): 6215.132
[1]; [5]
  AUCALL: 13.16689 µg·h/mL
  CMAX: 1870.43 ng/mL
  Clearance: 1.518474 L/h/kg
  Half-life: 5.512 h
  TMAX: 1.587 h
  VD (Volume of distribution): 12074.939
[1]
  Oral bioavailability (in words): good oral bioavailability
[2]
  Signs of toxicity: no overt signs of toxicity

## Cc1c(Br)cc(NC(=O)CS(=O)(=O)O)cc1Br [Compound L335-M34]
[3]; at concentrations below 3 μM
  Activity against a panel of human PTPs: no significant activity
[3]; panel of 17 human PTPs
  Fold selectivity vs. PTP panel: >20 fold
M. tuberculosis H37Rv
  In vitro anti-Mtb activity MABA-MIC H37Rv: >10 >10 uM
  Activity in standard MIC assay (in words): devoid of activity
M. tuberculosis Erdman
  In vitro anti-Mtb activity MABA-MIC Erdman: >10 >10 uM
Mtb-infected macrophages
  IC90: 1.38 µM
[1]; [4]
  AUCALL: 52.75261 µg·h/mL
  CMAX: 7064.956 ng/mL
  Clearance: 0.950034 L/h/kg
  Half-life: 4.16 h
  TMAX: 2.5 h
  VD (Volume of distribution): 5702.19
[1]; [5]
  AUCALL: 54.40661 µg·h/mL
  CMAX: 5142.47 ng/mL
  Clearance: 0.917462 L/h/kg
  Half-life: 5.197 h
  TMAX: 2.5 h
  VD (Volume of distribution): 6878.467
[1]; guinea pig, single oral dose, L335-M34 50 mg/kg, L01-Z08 20 mg/kg
  Time plasma concentration stays 10-fold in excess of biochemical IC50: 12–14 hours and 12–24 hours
[1]
  Oral bioavailability (in words): good oral bioavailability
Mtb H37Rv
  Further reduction of mean lung CFU relative to HRZ: 0.17 log10
[2]
  Signs of toxicity: no overt signs of toxicity
mPTPA
  Mode of mPTPA inhibition: reversible and competitive inhibitor
mPTPA; read-out: Biochemical potency against target (IC50, nM) mPTPA, pH 7
  IC50: 160 nM
mPTPA; read-out: Ki for mPTPA
  Ki: 0.056 ± 0.002 µM
mPTPB
  Activity against mPTPB: no significant activity
  Fold selectivity vs. mPTPA/B (mPTPA inhibitor over mPTPB): >20 fold
mPTPB; read-out: Biochemical potency against target (IC50, nM) mPTPB, pH 7
  IC50: > 3200 nM
